The source of these data is ChEMBL document CHEMBL5380783, “N-Substituted l-Iminosugars for the Treatment of Sanfilippo Type B Syndrome” (J Med Chem, 2023).

The source made the active and inactive calls. The rule behind the calls is not given here.

Data set [1] has as its system HeLa. Nature of the data set: Cytotoxicity against human HeLa cells assessed as reduction in cell viability at 20 uM incubated for 48 hrs by trypan blue exclusion method. It counts as functional, cell-based. An outline of the steps: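 HeLa cells seeded at 100,000 per well and grown overnight in complete RPMI. Exposed to 20 μM compound in the same medium for 48 h at 37 °C; untreated mock as control. Cells trypsinized, live cells counted by trypan blue exclusion on an automated counter. Means of three independent experiments, each in triplicate, with s.e.m.; Student's t-test, p < 0.05.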

The test system of data set [2] is HeLa. Nature of the data set: Upregulation of NAGLU protein expression in human HeLa cells at 20 uM incubated for 24 hrs by western blot analysis. It counts as functional, cell-based. A general note: A western blot detects proteins with antibodies after separation by electrophoresis.
Data set [3] concerns Fibroblast. As to the kind of experiment: Inhibition of heparan sulfate accumulation on cell membrane in Sanfilippo-B patient derived human fibroblast cells at 20 uM incubated for 48 hrs by indirect immunofluorescence staining analysis. It counts as functional, cell-based. An outline of the steps:
(§1)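 HDFa, MPS IIIA, MPS IIIB and MPS I patient fibroblasts in DMEM, 10% FBS, grown 48 h on coverslips with 20 μM compound. Double immunostained for HS (10E4) and Lamp1 with DAPI, confocal imaging. Mean fluorescence intensity expressed relative to untreated cells (d-enantiomers: percent positive cells), 50 random cells from three experiments.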

Data set [4] relates to SK-N-BE(2). Nature of the data set: Upregulation of NAGLU protein expression in NAGLU-silenced human SK-NBE cell clones at 20 uM incubated for 24 hrs by western blot analysis. It counts as functional, cell-based. An outline of the steps:
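Western blot of control SK-NBE clone and NAGLU-shRNA SK-NBE clone (RPMI, 10% FBS, puromycin 0.7 μg/mL) after 24 h at 20 μM. Lysis, Bradford assay, 50 μg per lane, nitrocellulose transfer, anti-NAGLU antibody overnight at 4 °C, HRP secondary and ECL. GAPDH re-probe for loading.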

The test system of data set [5] is HaCaT. Nature of the data set: Antiproliferative activity against human HaCaT cells upto 100 uM. Type of data set: toxicity, cell-based.
The test system of data set [6] is SK-N-BE(2). Nature of the data set: Effect on heparan sulfate changes in human SK-NBE cell membrane at 20 uM incubated for 48 hrs by indirect immunofluorescence staining analysis. Type of data set: functional, cell-based. An outline of the steps: (§2)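 Control and NAGLU-silenced SK-NBE clones grown on coverslips with 20 μM compound for 48 h. Fixed in 3.7% formaldehyde, permeabilized with saponin/BSA buffer, stained with anti-Lamp1 or anti-HS 10E4 for 1 h, then Alexa secondaries. Confocal imaging with 63× objective. Scored as percent cells with enlarged Lamp1 structures or membrane HS, plus mean fluorescence intensity, over 50 random cells from three experiments.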

Data set [7] relates to Fibroblast. Nature of the data set: Inhibition of lysosomal defects in MPS-1 patient derived human fibroblast cells assessed as reduction in accumulation of enlarged LAMP1-positive lysosomal structures within the cytoplasm at 40 uM incubated for 48 hrs by LAMP1 staining based indirect immunofluorescence assay. Type of data set: functional, cell-based. The procedure, abridged:
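MPS I patient fibroblasts grown on coverslips with 40 μM compound for 48 h. Immunostained for HS (10E4) and Lamp1 with DAPI, imaged by confocal microscopy. Mean fluorescence intensity expressed relative to untreated cells, 50 random cells from three independent experiments.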

Data set [8] deals with SK-N-BE(2). As to the kind of experiment: Inhibition of amyloid beta (1 to 42) accumulation in cytoplasm of NAGLU-silenced human SK-NBE cell clones at 20 uM incubated for 48 hrs by indirect immunofluorescence staining based analysis. Type of data set: functional. The procedure, abridged: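 NAGLU-silenced SK-NBE clone on coverslips, exposed to 20 μM compound for 48 h. Cells fixed in formaldehyde, permeabilized with saponin, stained with anti-Aβ1-42 antibody and fluorescent secondary, imaged by confocal microscopy. Cells bearing Aβ1-42-positive structures counted among 50 random cells from three independent experiments; untreated clone as comparator.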

Data set [9] deals with SK-N-BE(2). As to the kind of experiment: Inhibition of lysosomal defects in NAGLU-silenced human SK-NBE cell clones assessed as reduction in more concentrated lysosomal distribution in the perinuclear region of the cytoplasm at 20 uM incubated for 48 hrs by LAMP1 staining based indirect immunofluorescence assay. Type of data set: functional. The procedure, abridged: as §2

The test system of the next data set is IB3-1. As to the kind of experiment: Cytotoxicity against human IB3-1 cells assessed as induction of apoptosis upto 100 uM. It counts as toxicity, cell-based. The following applies: ib3-1, 100 µM.
Data set [10] can be described thus: Antiproliferative activity against human CuFi cells upto 100 uM. Type of data set: toxicity, cell-based.
The subject of data set [11] is HeLa. Nature of the data set: Downregulation of SDC2 protein expression in human HeLa cells at 20 uM incubated for 24 hrs by western blot analysis. Type of data set: functional, cell-based.
For data set [12], the system named is Fibroblast. Nature of the data set: Inhibition of lysosomal defects in Sanfilippo-B patient derived human fibroblast cells assessed as reduction in more concentrated lysosomal distribution in the perinuclear region of the cytoplasm at 20 uM incubated for 48 hrs by LAMP1 staining based indirect immunofluorescence assay. Type of data set: functional, cell-based. An outline of the steps: as §1

The subject of data set [13] is Fibroblast. As to the kind of experiment: Inhibition of heparan sulfate accumulation on cell membrane in MPS-1 patient derived human fibroblast cells at 20 uM incubated for 48 hrs by indirect immunofluorescence staining analysis. It counts as functional, cell-based. The procedure, abridged:
as §1

A short description of data set [14]: Cytotoxicity against human CuFi cells assessed as induction of apoptosis upto 100 uM. Type of data set: toxicity, cell-based.
In data set [15] the test system is Fibroblast. Nature of the data set: Inhibition of lysosomal defects in Sanfilippo-A patient derived human fibroblast cells assessed as reduction in accumulation of enlarged LAMP1-positive lysosomal structures within the cytoplasm at 20 uM incubated for 48 hrs by LAMP1 staining based indirect immunofluorescence assay. Type of data set: functional, cell-based. The procedure, abridged:
as §1

Data set [16] deals with SK-N-BE(2). As to the kind of experiment: Effect on lysosome size and distribution in human SK-NBE cell clone assessed as at 20 uM incubated for 48 hrs by LAMP1 staining based indirect immunofluorescence assay. It counts as functional. An outline of the steps: as §2
The test system of data set [17] is SK-N-BE(2). As to the kind of experiment: Inhibition of lysosomal defects in NAGLU-silenced human SK-NBE cell clones assessed as dispersion of lysosomes all over the cytoplasm at 20 uM incubated for 48 hrs by LAMP1 staining based indirect immunofluorescence assay. It counts as functional. An outline of the steps: as §2
The subject of data set [18] is Fibroblast. As to the kind of experiment: Inhibition of heparan sulfate accumulation on cell membrane in Sanfilippo-A patient derived human fibroblast cells at 20 uM incubated for 48 hrs by indirect immunofluorescence staining analysis. It counts as functional, cell-based. The procedure, abridged: as §1
The subject of data set [19] is HaCaT. Nature of the data set: Cytotoxicity against human HaCaT cells assessed as induction of apoptosis upto 100 uM. It counts as toxicity, cell-based.
For data set [20], the system named is HeLa. Nature of the data set: Downregulation of EXT2 protein expression in human HeLa cells at 20 uM incubated for 24 hrs by western blot analysis. Type of data set: functional, cell-based.
The subject of data set [21] is Alpha-N-acetylglucosaminidase (Homo sapiens), P54802 [UNDEFINED MUTATION]. Nature of the data set: Nonactive chaperone activity against mutated NAGLU in Sanfilippo-B patient derived human fibroblast cells assessed as co-localization of NAGLU with lysosomes by measuring NAGLU/Lamp1-positive structures at 20 uM incubated for 48 hrs by indirect immunofluorescence staining based analysis. Type of data set: cell-based. The procedure, abridged: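 HDFa and MPS IIIB fibroblasts, with or without (mock) 20 μM compound, for 48 h on coverslips. Co-stained for NAGLU and Lamp1 with DAPI, confocal imaging. NAGLU–lysosome co-localization quantified as mean fluorescence relative to untreated cells, 50 random cells from three experiments.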

In data set [22] the test system is Fibroblast. Nature of the data set: Inhibition of lysosomal defects in Sanfilippo-B patient derived human fibroblast cells assessed as dispersion of lysosomes all over the cytoplasm at 20 uM incubated for 48 hrs by LAMP1 staining based indirect immunofluorescence assay. Type of data set: functional, cell-based. An outline of the steps: as §1
Data set [23] has as its system Alpha-N-acetylglucosaminidase (Homo sapiens), P54802 [UNDEFINED MUTATION]. As to the kind of experiment: Stabilization of mutated NAGLU in Sanfilippo-B patient derived human fibroblast cells assessed as increase in NAGLU activity using 4-methylumbelliferyl-N-acetyl-alpha-D-glucosaminide as substrate at 20 uM cells pretreated for 2 hrs with substrate followed by compound addition by fluorescence based analysis. Type of data set: cell-based. The procedure, abridged:
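Pellets of 5 × 10^5 MPS IIIB or HDFa fibroblasts lysed by 10 freeze–thaw cycles and clarified at 4 °C; protein by Lowry. Lysate incubated 2 h with 2 mM 4-methylumbelliferyl-N-acetyl-α-D-glucosaminide stock in 0.2 M Na-acetate pH 4.5, compound added at 20 μM. Activity normalized to protein, expressed as nmol substrate hydrolysed per h per mg.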

Alpha-N-acetylglucosaminidase (Homo sapiens), P54802 [UNDEFINED MUTATION], sequence (P54802 whole entry, looked up, stated change not applied): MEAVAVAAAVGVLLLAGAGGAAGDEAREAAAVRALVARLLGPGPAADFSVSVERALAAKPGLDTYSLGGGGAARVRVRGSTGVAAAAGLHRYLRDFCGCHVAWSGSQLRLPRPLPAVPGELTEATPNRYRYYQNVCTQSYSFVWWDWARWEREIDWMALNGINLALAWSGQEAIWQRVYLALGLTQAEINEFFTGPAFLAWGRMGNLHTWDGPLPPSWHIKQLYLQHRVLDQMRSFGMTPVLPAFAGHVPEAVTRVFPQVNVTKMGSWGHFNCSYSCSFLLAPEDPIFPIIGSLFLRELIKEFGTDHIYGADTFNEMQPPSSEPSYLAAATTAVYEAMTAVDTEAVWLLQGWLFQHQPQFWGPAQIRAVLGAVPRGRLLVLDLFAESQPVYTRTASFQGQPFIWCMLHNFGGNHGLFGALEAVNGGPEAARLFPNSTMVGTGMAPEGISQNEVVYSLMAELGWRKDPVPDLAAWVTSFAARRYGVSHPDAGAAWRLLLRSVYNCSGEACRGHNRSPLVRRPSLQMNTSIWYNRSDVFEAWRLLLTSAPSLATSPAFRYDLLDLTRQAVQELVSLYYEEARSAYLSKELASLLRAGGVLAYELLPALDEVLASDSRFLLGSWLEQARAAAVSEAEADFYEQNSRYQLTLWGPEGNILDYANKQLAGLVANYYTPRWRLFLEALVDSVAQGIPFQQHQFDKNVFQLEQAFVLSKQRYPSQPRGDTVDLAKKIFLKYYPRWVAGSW

Take `CCCCN1C[C@@H](O)[C@H](O)[C@@H](O)[C@@H]1CO.Cl`: the result (with HeLa [1]; in the data set with HeLa [2]; in [21]) was Active. For the same compound, the inhibition entry in the data set on Fibroblast [3], in the data set on Fibroblast [7], in the data set on SK-N-BE(2) [8], with SK-N-BE(2) [9], with Fibroblast [12] and in the data set on Fibroblast [15] was “Active” throughout. In addition, the inhibition result in the data set with SK-N-BE(2) [17], in the data set on Fibroblast [18], in the data set on HeLa [20] and in the data set on Fibroblast [22] was “Active” each time. The result with SK-N-BE(2) [4], in the data set with SK-N-BE(2) [6] and in the data set with SK-N-BE(2) [16] was inactive. The Activity result (with HaCaT [5]; in the data set on IB3-1; in data set [10]; in data set [14]; in the data set on HaCaT [19]) was “Non-Toxic” throughout. The inhibition result in the data set on HeLa [11] and in the data set with Fibroblast [13] was “inactive” throughout.
With `Cl.OC[C@@H]1NC[C@@H](O)[C@H](O)[C@H]1O`, the result (with HeLa [1]; with HeLa [2]; in data set [23]; in [21]) was Active. The inhibition entry with Fibroblast [3], in the data set on Fibroblast [7], with SK-N-BE(2) [8], in the data set with SK-N-BE(2) [9], with Fibroblast [12] and with Fibroblast [15] was “Active” throughout. Besides, the inhibition entry in the data set with SK-N-BE(2) [17], in the data set with Fibroblast [18], in the data set with HeLa [20] and in the data set with Fibroblast [22] was “Active” in each case. Besides, the outcome with SK-N-BE(2) [4], in the data set with SK-N-BE(2) [6] and in the data set on SK-N-BE(2) [16] was inactive. The Activity entry (in the data set with HaCaT [5]; in the data set on IB3-1; in data set [10]; in data set [14]; in the data set on HaCaT [19]) was “Non-Toxic” in each case. Besides, the inhibition result in the data set on HeLa [11] and in the data set on Fibroblast [13] was “inactive” in each case.
For `Cl.OC[C@H]1[C@H](O)[C@@H](O)[C@H](O)CN1CCCCCOCC12CC3CC(CC(C3)C1)C2`, the result (in the data set on HeLa [1]; in the data set on HeLa [2]; in data set [23]; in data set [21]) was Active. Moreover, the inhibition result in the data set with Fibroblast [3], in the data set with Fibroblast [7], with SK-N-BE(2) [8], in the data set on SK-N-BE(2) [9], with Fibroblast [12] and with Fibroblast [15] was “Active” in each case. Moreover, the inhibition entry with SK-N-BE(2) [17], in the data set on Fibroblast [18] and in the data set with Fibroblast [22] was “Active” throughout. Further, the outcome in the data set with SK-N-BE(2) [4], with SK-N-BE(2) [6] and with SK-N-BE(2) [16] was inactive. Also, the Activity entry (in the data set on HaCaT [5]; in the data set on IB3-1; in [10]; in data set [14]; with HaCaT [19]) was “Non-Toxic” each time. Moreover, the inhibition result in the data set on HeLa [11], in the data set on Fibroblast [13] and in the data set with HeLa [20] was “inactive” throughout.
For the compound `COCCCCCCCCCN1C[C@@H](O)[C@H](O)[C@@H](O)[C@@H]1CO.Cl`, the result (in the data set on HeLa [1]; in the data set on HeLa [2]; in data set [23]; in [21]) was Active. Further, the inhibition entry in the data set on Fibroblast [3], in the data set on Fibroblast [7], in the data set on SK-N-BE(2) [8], in the data set with SK-N-BE(2) [9], with Fibroblast [12] and with Fibroblast [15] was “Active” each time. Further, the inhibition entry with SK-N-BE(2) [17], in the data set with Fibroblast [18] and in the data set with Fibroblast [22] was “Active” in each case. In addition, the result in the data set on SK-N-BE(2) [4], in the data set with SK-N-BE(2) [6] and with SK-N-BE(2) [16] was inactive. Further, the Activity entry (in the data set on HaCaT [5]; with IB3-1; in [10]; in data set [14]; in the data set on HaCaT [19]) was “Non-Toxic” each time. Also, the inhibition result with HeLa [11], in the data set with Fibroblast [13] and with HeLa [20] was “inactive” in each case.
